Source: PubChem
DDE Tn6 FP inh: DD(E)-Tn6 binding inhibition, primary FP screen | Fibrin DD(E) TRITC-Tn6 fluorescence polarization displacement | inhibition, % at 8.3 µM | 370,000 tested, 0.21% active;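 active = inhibition above a per-campaign cutoff: mean of compounds within control limits plus 3 SD, cut at about 15% in these data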;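 note: 0% = median of all compound wells on the plate and 100% = blocking peptide control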
TCR CD3 inh: inhibitors of human TCR-CD3 interaction; TAMRA-labeled TCR probe fluorescence, biochemical; inhibition, % at 9.4 µM; 360,000 tested, 0.37% active;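 note: recombinant mutant TCR 2C K166C tagged with TAMRA read by polarization; 0% = receptor in buffer alone and 100% = receptor with positive control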
HTRA1 inhibitor: blocks human HTRA1 serine peptidase | 340,000 tested, 0.5% active | inhibition, % at 5.96 µM | recombinant HTRA1, FP-rhodamine activity-based probe, fluorescence polarization | Q92743; in the data active = inhibition above about 36%;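 note: 0% = enzyme with DMSO and 100% = wells lacking enzyme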
mABHD4 FP: inhibits mouse alpha/beta hydrolase domain 4 | Q8VD66 | inhibition, % at 8.92 µM | purified mABHD4, FP-Rh probe fluorescence polarization | 370,000 tested, 0.54% active;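 active = inhibition exceeding the mean over every tested compound plus 3 SD, cut at about 30% in these data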;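 note: 0% = plate median of compound wells and 100% = S159A mutant with DMSO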
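Assay system: mouse ABHD4 enzyme, wild type / Also added: fluorescent activity-based probe FP-Rh / Doses: single nominal dose of 8.92 µM, 0.89% DMSO final / Timing: 45 min compound pre-incubation plus 60 min probe step, 25 °C / Signal: FP readout, ex 525 nm / em 598 nm / Control set: S159A mutant/DMSO as 100%, compound-well median as 0%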
SIAE inh: blocks human sialic acid acetylesterase. SIAE FP-Rh probe binding, fluorescence polarization. inhibition, % at 9.66 µM. 370,000 tested, 0.69% active. AID 1053197;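 active = inhibition above a cutoff: mean of compounds within the control limits plus 3 SD of those, cut at about 17% in these data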;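 note: 0% = plate median of compound wells and 100% = probe without SIAE protein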
Target sequence (Q9HAT2 whole entry, looked up): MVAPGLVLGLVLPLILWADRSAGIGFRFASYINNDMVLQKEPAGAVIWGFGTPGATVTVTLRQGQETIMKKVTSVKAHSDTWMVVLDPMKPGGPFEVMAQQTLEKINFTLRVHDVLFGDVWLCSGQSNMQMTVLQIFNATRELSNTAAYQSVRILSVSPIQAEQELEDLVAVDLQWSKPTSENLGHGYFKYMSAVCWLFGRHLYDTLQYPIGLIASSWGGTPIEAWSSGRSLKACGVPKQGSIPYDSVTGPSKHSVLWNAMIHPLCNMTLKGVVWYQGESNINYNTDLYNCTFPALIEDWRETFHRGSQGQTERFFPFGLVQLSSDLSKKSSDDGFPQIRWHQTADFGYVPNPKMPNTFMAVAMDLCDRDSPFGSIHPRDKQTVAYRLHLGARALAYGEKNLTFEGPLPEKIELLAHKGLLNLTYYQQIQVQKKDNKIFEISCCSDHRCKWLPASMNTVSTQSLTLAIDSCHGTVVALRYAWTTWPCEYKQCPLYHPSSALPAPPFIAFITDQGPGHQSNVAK
DDE Tn7 FP inh: inhibitors of Tn7 peptide binding to human fibrin DD(E) | inhibition, % at 8.3 µM | 370,000 tested, 0.13% active | FP displacement of FITC-Tn7 peptide from fibrin DD(E); 0% = median of compound wells per plate | P02675;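 active = inhibition above the mean of compounds falling within the control limits plus 3 SD of them, cut at about 14% in these data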;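 note: 0% = plate median of compound wells and 100% = 10 µM Aha-Tn7 peptide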
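Assay system: human fibrin DD(E) protein / Input: 2 µM fibrin DD(E) / Benchmarks: high control of 10 µM Aha-Tn7 peptide / Measured by: fluorescence polarization of the labelled Tn7 tracer / Medium: Tris buffer with calcium and detergent, pH 7.8 / Timing: 10 min compound pre-incubation, 3 h probe incubation at room temperature / Repeats: one replicate per compound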
HTRA1 inh conf: HTRA1 (human) inhibition, confirmation; recombinant HTRA1, FP-rhodamine activity-based probe, fluorescence polarization; inhibition, % at 5.96 µM; 1,600 tested, 66% active; shares compounds with HTRA1 inhibitor;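 active = mean inhibition over three repeats above a set limit taken from the earlier primary screen, cut at about 37% in these data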;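 note: 0% = HTRA1 with DMSO and 100% = wells lacking HTRA1; inhibitors block probe binding so polarization drops and inhibition rises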
BSA probe FL: counter-screen for TCR-CD3 interaction inhibitors: BSA probe. shares compounds with TCR CD3 inh. TAMRA-labeled BSA probe fluorescence counterscreen. inhibition, % at 9.4 µM. 1,200 tested, 10% active. AID 652035; in the data active = inhibition above about 23%;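 note: 0% = buffer low control and 100% = reference high control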
TCR-CD3 inh conf: TCR-CD3 interaction inhibition, confirmation | AID 652036 | 1,200 tested, 48% active | inhibition, % at 9.4 µM | TAMRA-labeled TCR probe fluorescence binding assay | shares compounds with TCR CD3 inh
ABHD4 confirm: ABHD4 (mouse) inhibition, FP confirmation; shares compounds with mABHD4 FP; purified mABHD4, FP-Rh probe fluorescence polarization; inhibition, % at 8.92 µM; 1,800 tested, 55% active; AID 720658;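 active = mean inhibition across replicates above the hit cutoff set in the primary screen, cut at about 30% in these data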;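 note: 0% = wild-type ABHD4 with DMSO and 100% = catalytically dead S159A mutant with DMSO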
* hit, by the source's call; . = no result shown. Only some compounds are listed: those with a hit (about 1.8% of all), similar ones and a draw of the others. Cut-off read from the data, not from the text of the source, unless noted: active = inhibition above about 19%; inactive = the rest.

SMILES	DDE Tn6 FP inh	TCR CD3 inh	HTRA1 inhibitor	mABHD4 FP	SIAE inh	DDE Tn7 FP inh	HTRA1 inh conf	ABHD4 confirm	others
O=C1NC(=Nc2ccccc2Cl)S/C1=C\c1cccc([N+](=O)[O-])c1O	-4	-8	55*	53*	2	1	58*	60*
COc1cccc(N/N=C/c2cccc(Br)c2O)c1	0	0	12	7	12	3	.	.
O=S1(=O)c2c(cccc2N2CCC[C@@H]2CO)OCCCN1C1CC1	-6	.	.	0	-4	-4	.	.
O=S(c1ccccc1O)S(=O)c1ccccc1O (stereo not drawn)	-50	10	40*	37*	4	-48	34	34*
CCC(c1nc2ccccc2[nH]1)N(C(=O)C1=NNC(=O)CC1)c1ccccc1 (stereo not drawn)	7	1	.	8	1	2	.	.
Cc1cccc(N/N=C/c2ccc(O)c(O)c2O)c1	-5	6	59*	36*	-2	-3	62*	35*
CCOn1c(=O)c(-c2cccc3ccccc23)[n+]([O-])c2ccccc21	-12	-3	-2	3	2	7	.	.
CN=c1scc(-c2cccs2)n1/N=C/c1ccc(O)c(O)c1O	-8	28*	82*	56*	13	-7	73*	74*	BSA probe FL=-20;TCR-CD3 inh conf=23*
O=C1CCCC2=C1C(c1ccc(O)c(O)c1)Nc1ccc3ccccc3c12 (stereo not drawn)	-1	4	64*	32*	9	-9	72*	26
COc1ccc(-n2nc(C(=O)NCC(=O)N(C)Cc3ccccc3)c3ccccc3c2=O)cc1OC	3	-3	-11	-7	-3	-7	.	.
COc1cccc2[nH]c(C(=O)NC(C)c3ccccc3)cc12 (stereo not drawn)	-11	2	-6	-7	7	-9	.	.
Nc1ccc(N(c2ccccc2)c2ccc(N)cc2)cc1	-7	-1	65*	39*	11	-6	54*	48*
O=C(COC(=O)/C=C/c1cccs1)Nc1nc(-c2ccccc2)cs1	2	0	-1	-4	8	1	.	.
CCCCCN1CCCCC(NC(=O)c2cccc(F)c2)C1=O (stereo not drawn)	-6	.	.	0	0	0	.	.
CN(C)S(=O)(=O)c1ccc(Cl)c(C(=O)Nc2nc3ccccc3[nH]2)c1	2	-3	-2	2	-2	-9	.	.
COC(=O)c1cc(S(=O)(=O)NCc2cccs2)c[nH]1	1	-8	6	-2	5	1	.	.
O=C(Cc1ccc(Cl)cc1)N/N=C/c1ccc(O)c(O)c1	12	8	63*	33*	-8	0	68*	15
O=C1C=C(NCCc2cc(Br)c(O)c(Br)c2)C(=O)c2ncccc21	5	26*	53*	48*	10	1	43*	51*	BSA probe FL=-6;TCR-CD3 inh conf=25*
CN(C)/C=N/NC(=O)C1Cc2c(ccc3ccccc23)O1 (stereo not drawn)	4	6	5	0	1	-2	.	.
O=C(CNc1ccc(Br)cc1)Nc1ccc(S(=O)(=O)N2CCCCC2)cc1	-4	-6	-40	-16	0	-4	.	.
C=CCN=c1scc(-c2ccco2)n1/N=C/c1ccc(O)c(O)c1O	3	21*	72*	49*	2	2	86*	60*	BSA probe FL=-20;TCR-CD3 inh conf=14
NC(=O)NC(=O)C(Nc1ccc(N2CCCCC2)cc1)c1ccccc1 (stereo not drawn)	-8	-2	52*	40*	15	-2	10	4
CCN(CC)S(=O)(=O)c1ccc(N2CCOCC2)c(NC(=O)c2cccc3ccccc23)c1	4	9	-23	7	2	4	.	.
O=C(/C=C/c1ccc(O)c(O)c1)NC(=O)c1ccccc1O	4	24*	65*	57*	1	1	62*	36*	BSA probe FL=-18;TCR-CD3 inh conf=21*
CCCNC(=O)c1ccc(CN2CCc3ccccc3C2)cc1	4	-5	-1	0	1	8	.	.
SMILES	DDE Tn6 FP inh	TCR CD3 inh	HTRA1 inhibitor	mABHD4 FP	SIAE inh	DDE Tn7 FP inh	HTRA1 inh conf	ABHD4 confirm	others
C/C(=N/NC(=O)C1CCCC1)c1ccc(NC(=O)C(F)(F)F)cc1	2	-7	2	6	10	-2	.	.
CC(C)N(Cc1ccccc1)C(=O)CC(=O)N(Cc1ccccc1)C(C)C	-9	-10	1	3	7	5	.	.
CCCCCCCCCCCCCCCC[n+]1cccc(C(=O)N(CC)CC)c1	-4	0	58*	43*	0	-6	65*	48*
CN(C)CCN1CCN(C2CN(C3CCCCC3)S(=O)(=O)C2)CC1 (stereo not drawn)	1	3	.	2	5	5	.	.
O=c1c(O[C@H]2O[C@@H](CO)[C@H](O)[C@@H](O)[C@@H]2O)c(-c2ccc(O)cc2)oc2cc(O)cc(O)c12	5	-8	13	-8	-1	2	.	.
COc1ccc2oc(C(=O)OCC(=O)N3CCCCC3)c(C)c2c1	6	-5	-7	-3	-1	6	.	.
O=[N+]([O-])c1ccccc1C1Nc2cccc3cccc(c23)N1	9	8	51*	53*	6	-5	20	55*
Nc1ccc(N=Nc2ccccc2)c2cccnc12	-5	8	43*	30*	5	1	44*	55*
